# Calls of active or inactive are those of the source. The calls are words filed in the database; no cut-off is given here.
# Key:
# [1] = Antiproliferative activity against human cisplatin-resistant IGROV1/Pt1 cells with p53 mutation after 72 hrs; format: functional, cell-based, IGROV-1
# How it was run: (§1)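 Ovarian carcinoma cells in log-phase growth were seeded in duplicate. Drug was added 24 h after seeding and exposure lasted 72 h. Cells were harvested and counted with a cell counter. IC₅₀ is the concentration giving a 50% drop in cell number versus untreated control.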
# [2] = system: IGROV-1; assay: Antiproliferative activity against human IGROV1 cells after 72 hrs; format: functional, cell-based; settings: IGROV-1, 72 h; how it was run: as §1
# [3] = system: IGROV-1; assay: Induction of apoptosis in IGROV1 cells after 72 hrs by TUNEL assay; format: functional, Homo sapiens; parameters: concentration or dose not given beside the values
# How it was run: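 Cells exposed to drug for 72 h, fixed in 4% paraformaldehyde for 60 min at room temperature, then washed and resuspended in ice-cold PBS. Apoptosis detected by TUNEL and analyzed by flow cytometry.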
# [4] = system: IGROV-1; assay: Cell cycle arrest in IGROV1 cells assessed as accumulation at G1/S phase by FAC scan flow cytometry; format: functional, cell-based; settings: Homo sapiens
# How it was run: (§2)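 Cells treated at the IC₈₀ concentration. Cell cycle distribution of propidium iodide-stained cells measured by FACScan flow cytometry at 24, 48 and 72 h of treatment. One experiment representative of three.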
# [5] = system: NB-4; assay: Antiproliferative activity against human NB4 cells after 72 hrs; format: functional, cell-based; settings: NB-4, 72 h
# How it was run: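 Leukemia cells were exposed to drug for 24 h, and growth inhibition was assessed at 72 h by cell counting. IC₅₀ is the concentration giving a 50% drop in cell number versus untreated control.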
# [6] = system: IGROV-1; assay: Induction of DNA damage in IGROV1 cells assessed as p53 protein phosphorylation after 6 hrs; format: functional, cell-based; settings: Homo sapiens
# [7] = system: IGROV-1; assay: Induction of DNA damage in IGROV1 cells assessed as RPA2 protein phosphorylation after 6 hrs; format: functional, cell-based; settings: Homo sapiens
# [8] = system: IGROV-1; assay: Cell cycle arrest in IGROV1 cells assessed as accumulation at subG1 phase by FAC scan flow cytometry; format: functional, cell-based; settings: Homo sapiens, TDE = time-dependent effect; how it was run: as §2
# [9] = system: IGROV-1; assay: Induction of DNA damage in IGROV1 cells assessed as H2AX histone phosphorylation after 6 hrs; format: functional, cell-based; settings: Homo sapiens
# [10] = molecular target: c-Jun N-terminal kinase, JNK (Homo sapiens) (UniProt P45983+P53779+P45984); assay: Activation of JNK in IGROV1 cells assessed as phosphorylation after 18 hrs; format: cell-based; settings: IGROV-1
# How it was run: (§3)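 Cells treated for 18 h at each compound's IC₈₀ concentration. Lysates analyzed by Western blot with phospho-specific antibodies to detect activated JNK and p38.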
# [11] = molecular target: T1, MAP kinase p38 (Homo sapiens) (UniProt O15264+Q15759+Q16539+P53778); assay: Activation of p38 kinase in IGROV1 cells assessed as phosphorylation after 18 hrs; format: cell-based; settings: IGROV-1; how it was run: as §3
# [12] = molecular target: T1, MAP kinase p38 (Homo sapiens); assay: Activation of p38 kinase in IGROV1/Pt1 cells with p53 mutation assessed as phosphorylation after 18 hrs; format: cell-based; settings: IGROV-1; how it was run: as §3
# [13] = Homo sapiens, IGROV-1/Pt1, 72 h
Activity [10],Activity [11],Activity [12],Compound,"IC50 [1, 13] [µM]",IC50 [2] [µM],Activity [3] [%],Activity [4],IC50 [5] [µM],Activity [6],Activity [7],Activity [8],Activity [9],IC50 [1] [µM]
–,–,–,COc1c(O)cc(-c2ccc(/C=C/C(=O)O)cc2)cc1C12CC3CC(CC(C3)C1)C2,0.97,0.57,20,Active,0.55,Active,Active,tde,–,–
–,–,–,COc1ccc(-c2ccc(/C=C(/Br)C(=O)O)cc2)cc1C12CC3CC(CC(C3)C1)C2,> 10,30.6,–,–,41,–,–,–,–,–
–,–,–,COc1ccc(-c2ccc(/C=C/C(=O)O)cc2)cc1C12CC3CC(CC(C3)C1)C2,1.43,1.19,47,Active,1.1,Active,Active,tde,Active,–
–,–,–,COc1cc(-c2ccc(/C=C/C(=O)O)cc2)cc(C23CC4CC(CC(C4)C2)C3)c1O,–,0.52,–,–,0.27,–,–,–,–,–
Active,Active,–,O=C(O)/C=C/c1ccc(-c2cc3c(c(C45CC6CC(CC(C6)C4)C5)c2)OCO3)cc1,0.46,0.39,50,Active,0.26,Active,Active,tde,–,–
–,–,–,COc1cc(-c2ccc(/C=C/C(=O)O)cc2)cc(C23CC4CC(CC(C4)C2)C3)c1OC,2.4,0.71,–,–,1.89,–,–,–,–,–
–,–,–,O=C(O)/C(Br)=C\c1ccc(-c2cc3c(c(C45CC6CC(CC(C6)C4)C5)c2)OCO3)cc1,34.1,36.6,–,–,72.3,–,–,–,–,–
–,–,Active,O=C(O)/C=C/c1ccc(-c2ccc(O)c(C34CC5CC(CC(C5)C3)C4)c2)cc1 [ADAROTENE],0.4,–,51,–,–,Active,Active,–,–,–
–,–,–,O=Cc1cc(-c2ccc(/C=C/C(=O)O)cc2)cc(C23CC4CC(CC(C4)C2)C3)c1O,2.72,1.64,–,–,1.61,–,–,–,–,–
–,–,–,CC(=O)NCc1cc(-c2ccc(/C=C/C(=O)O)cc2)cc(C23CC4CC(CC(C4)C2)C3)c1O,2.89,1.24,–,–,0.99,–,–,–,–,–
–,–,–,O=C(O)/C=C/c1ccc(-c2cc(CO)c(O)c(C34CC5CC(CC(C5)C3)C4)c2)cc1,–,0.76,45,–,0.19,Active,Active,–,–,1.04
–,–,–,COc1ccc(-c2ccc(/C=C(\Br)C(=O)O)cc2)cc1C12CC3CC(CC(C3)C1)C2,> 20,> 20,–,–,17.9,–,–,–,–,–
–,–,–,Cl.NCc1cc(-c2ccc(/C=C/C(=O)O)cc2)cc(C23CC4CC(CC(C4)C2)C3)c1O,0.39,0.45,55,Active,0.18,Active,Active,tde,–,–
–,–,–,O=C(O)C#Cc1ccc(-c2cc3c(c(C45CC6CC(CC(C6)C4)C5)c2)OCO3)cc1,4.8,3.6,–,–,2,–,–,–,–,–
–,–,–,COc1ccc(-c2ccc(C#CC(=O)O)cc2)cc1C12CC3CC(CC(C3)C1)C2,4.8,1.7,–,–,–,–,–,–,–,–
–,–,–,O=C(O)/C=C/c1ccc(-c2cc3c(c(C45CC6CC(CC(C6)C4)C5)c2)OCCO3)cc1,0.48,0.23,30,Active,0.11,Active,Active,tde,–,–
–,–,–,O=C(O)/C=C/c1ccc(-c2cccc(C34CC5CC(CC(C5)C3)C4)c2)cc1,21.9,18.8,–,–,–,–,–,–,–,–
